{"source": "ChEMBL document CHEMBL1124260", "about": "“Synthesis and antitumor activity of quaternary ellipticine glycosides, a series of novel and highly active antitumor agents” (1988)", "assay_type_in_all_cases": "functional", "key": {"Mus musculus [1]": {"system": "Mus musculus", "experiment": "Antitumor activity against ip implanted L1210 leukemia in mouse after ip administration of 2.5 mg/kg for 5 days expressed as increase in mean life span", "conditions": "120 h, route intraperitoneal", "method_in_brief": "(§1)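 Drug was dissolved in 0.9% NaCl, diluted just before use and given ip once daily for 5 consecutive days, starting 24 h after transplant. ILS % = mean survival time of treated vs control mice, observed for 80 days.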"}, "Mus musculus [2]": {"system": "Mus musculus", "experiment": "Number of survivors out of 6 ip implanted L1210 leukemia mouse tested after 80 days at 2.5 mg/kg", "conditions": "route intraperitoneal", "method_in_brief": "(§2)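 Female BDF1 mice implanted ip with ascitic fluid holding 10^5 L1210 cells. Saline-dissolved drug given ip daily on days 1-5, starting 24 h after implant. Six mice per dose group, followed 80 days. Survivors/total counted at day 80; ILS % from mean survival time vs controls.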"}, "Mus musculus [3]": {"system": "Mus musculus", "experiment": "Number of survivors out of 6 ip implanted L1210 leukemia mouse tested after 80 days at 60 mg/kg", "conditions": "route intraperitoneal", "method_in_brief": "as §2"}, "Mus musculus [4]": {"system": "Mus musculus", "experiment": "Antitumor activity against ip implanted L1210 leukemia in mouse after ip administration of 60 mg/kg for 5 days expressed as increase in mean life span", "conditions": "120 h, route intraperitoneal", "method_in_brief": "as §1"}}, "data": [{"smiles": "Cc1c2cc[n+]([C@H]3O[C@@H](CO)[C@H](O)[C@@H](O)[C@@H]3O)cc2c(C)c2c1[nH]c1ccc(O)cc12.[Br-]", "values": [{"measurement": "ILS at 2.5 mg/kg", "setting": "Mus musculus [1]", "result": 58, "unit": "%"}, {"measurement": "Cures", "setting": "Mus musculus [2]", "result": 0}]}, {"smiles": "CC(=O)OC1C(C)OC([n+]2ccc3c(C)c4[nH]c5ccc(O)cc5c4c(C)c3c2)C(OC(C)=O)C1OC(C)=O.[Br-]", "note": "(centres undefined)", "values": [{"measurement": "Cures", "setting": "Mus musculus [3]", "result": 0}, {"measurement": "ILS at 60 mg/kg", "setting": "Mus musculus [4]", "result": 89, "unit": "%"}]}]}
